Values after ≈ are worked out from the molar mass of the structure shown.
Key:
Type in all cases: functional
Aspergillus niger = test: Antifungal activity against Aspergillus niger ATCC 16404 after 24 hrs by two-fold broth microdilution method; settings: ATCC 16404, 24 h
Procedure, shortened: (§1)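 Strains subcultured one day before testing; colonies suspended in sterile water and adjusted to 0.5 McFarland (1.5 × 10^8 cfu/ml). Two-fold dilutions in MHB (medium pH 7.4 ± 0.1), final 200 to 0.39 µg/ml. Incubated 37 ± 1 °C for 24 h, then resazurin (0.4 mg/ml) added for a further 5 h. MIC read by colour: blue = no growth, pink = growth.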

Pseudomonas aeruginosa = test: Antibacterial activity against Pseudomonas aeruginosa ATCC 27853 after 24 hrs by two-fold broth microdilution method; settings: ATCC 27853, 24 h; procedure, shortened: as §1
Candida albicans [1] = test: Antifungal activity against Candida albicans clinical isolate after 24 hrs by two-fold broth microdilution method; procedure, shortened: as §1
Cryptococcus neoformans [2] = test: Antifungal activity against […] clinical isolate after 24 hrs by two-fold broth microdilution method; procedure, shortened: as §1
Candida albicans [3] = test: Antifungal activity against Candida albicans ATCC 90028 after 24 hrs by two-fold broth microdilution method; settings: ATCC 90028, 24 h; procedure, shortened: as §1
Escherichia coli = test: Antibacterial activity against Escherichia coli ATCC 35218 after 24 hrs by two-fold broth microdilution method; settings: ATCC 35218, 24 h; procedure, shortened: as §1
Cryptococcus neoformans [4] = test: Antifungal activity against […] ATCC 66031 after 24 hrs by two-fold broth microdilution method; settings: ATCC 66031, 24 h; procedure, shortened: as §1
Bacillus subtilis = test: Antibacterial activity against Bacillus subtilis ATCC 6051 after 24 hrs by two-fold broth microdilution method; settings: ATCC 6051, 24 h; procedure, shortened: as §1
Staphylococcus aureus = test: Antibacterial activity against Staphylococcus aureus ATCC 25923 after 24 hrs by two-fold broth microdilution method; settings: ATCC 25923, 24 h; procedure, shortened: as §1
Cryptococcus neoformans [5] = test: Antimicrobial activity against […]
Candida albicans [6] = test: Antimicrobial activity against Candida albicans
Candida tropicalis = test: Antimicrobial activity against Candida tropicalis
MDA-MB-231 = test: Cytotoxicity against human MDA-MB-231 cells
MDA-MB-468 = test: Cytotoxicity against human MDA-MB-468 cells
MCF7 = test: Cytotoxicity against human MCF7 cells
[7] = Cytotoxicity against human HL60 cells; settings: HL-60
[8] = Cytotoxicity against human OVCAR3 cells; settings: OVCAR-3

| Compound | MIC (Aspergillus niger) | MIC (Pseudomonas aeruginosa) | MIC (Candida albicans [1]) | MIC (Cryptococcus neoformans [2]) | MIC (Candida albicans [3]) | MIC (Escherichia coli) | MIC (Cryptococcus neoformans [4]) | MIC (Bacillus subtilis) | MIC (Staphylococcus aureus) | MIC (Cryptococcus neoformans [5]) | MIC (Candida albicans [6]) | MIC (Candida tropicalis) | GI50 (MDA-MB-231) | GI50 (MDA-MB-468) | GI50 (MCF7) | GI50 [7] | GI50 [8] |
| --- | --- | --- | --- | --- | --- | --- | --- | --- | --- | --- | --- | --- | --- | --- | --- | --- | --- |
| Brc1ccc(-c2nc3sc(-c4ccc(I)cc4)nn3c2/C=N/C2CCCCC2)cc1 | 100 µg/mL (≈ 169 µM) | 50 µg/mL (≈ 84.6 µM) | 50 µg/mL (≈ 84.6 µM) | > 200 µg/mL | 25 µg/mL (≈ 42.3 µM) | 200 µg/mL (≈ 338 µM) | 100 µg/mL (≈ 169 µM) | 200 µg/mL (≈ 338 µM) | 200 µg/mL (≈ 338 µM) |  |  |  |  |  |  |  |  |
| COc1ccc(-c2nn3cc(-c4ccc(Br)cc4)nc3s2)cc1OC |  |  |  |  |  |  |  |  |  | 6.25 µg/mL (≈ 15 µM) | 6.25 µg/mL (≈ 15 µM) | 12.5 µg/mL (≈ 30 µM) |  |  |  |  |  |
| COc1ccc(C(=O)/C=C2\C(=O)Nc3ccc(Cl)cc32)cc1OC |  |  |  |  |  |  |  |  |  |  |  |  | 8.54 µM | 4.76 µM | 3.95 µM |  |  |
| CC1=NN2C(=NC(C)C2C(=O)NNc2ccc(O)cc2)S1 (configuration not stated) |  |  |  |  |  |  |  |  |  |  |  |  |  |  | 4.51 µM | 4.5 µM | 5.51 µM |
| O=C(/C=C/c1c(-c2ccc(Br)cc2)nc2sc(-c3ccccc3Cl)nn12)c1ccccc1 | > 200 µg/mL | > 200 µg/mL | > 200 µg/mL | 12.5 µg/mL (≈ 24 µM) | > 200 µg/mL | 100 µg/mL (≈ 192 µM) | 12.5 µg/mL (≈ 24 µM) | > 200 µg/mL | > 200 µg/mL |  |  |  |  |  |  |  |  |
| O=C(/C=C/c1c(-c2ccc(Br)cc2)nc2sc(-c3ccccc3Br)nn12)c1cccs1 | > 200 µg/mL | > 200 µg/mL | > 200 µg/mL | 12.5 µg/mL (≈ 21.9 µM) | > 200 µg/mL | > 200 µg/mL | 3.12 µg/mL (≈ 5.47 µM) | > 200 µg/mL | > 200 µg/mL |  |  |  |  |  |  |  |  |
| Cc1ccc(C(=O)/C=C/c2c(-c3ccc(Br)cc3)nc3sc(-c4ccccc4Br)nn23)cc1 | > 200 µg/mL | > 200 µg/mL | > 200 µg/mL | 12.5 µg/mL (≈ 21.6 µM) | 200 µg/mL (≈ 345 µM) | > 200 µg/mL | 1.56 µg/mL (≈ 2.69 µM) | > 200 µg/mL | 100 µg/mL (≈ 173 µM) |  |  |  |  |  |  |  |  |
| O=C(/C=C/c1c(-c2ccc(Br)cc2)nc2sc(-c3ccccc3Br)nn12)c1ccccc1 | > 200 µg/mL | > 200 µg/mL | > 200 µg/mL | 6.25 µg/mL (≈ 11.1 µM) | 200 µg/mL (≈ 354 µM) | > 200 µg/mL | 1.56 µg/mL (≈ 2.76 µM) | > 200 µg/mL | 200 µg/mL (≈ 354 µM) |  |  |  |  |  |  |  |  |
| Cc1ccc(C(=O)/C=C/c2c(-c3ccc(Br)cc3)nc3sc(-c4ccccc4Cl)nn23)cc1 | > 200 µg/mL | > 200 µg/mL | > 200 µg/mL | 100 µg/mL (≈ 187 µM) | 50 µg/mL (≈ 93.5 µM) | > 200 µg/mL | 50 µg/mL (≈ 93.5 µM) | > 200 µg/mL | 200 µg/mL (≈ 374 µM) |  |  |  |  |  |  |  |  |

Continued, in another order:

| MIC (Aspergillus niger) | MIC (Pseudomonas aeruginosa) | MIC (Candida albicans [1]) | MIC (Cryptococcus neoformans [2]) | MIC (Candida albicans [3]) | MIC (Escherichia coli) | MIC (Cryptococcus neoformans [4]) | MIC (Bacillus subtilis) | MIC (Staphylococcus aureus) | MIC (Cryptococcus neoformans [5]) | MIC (Candida albicans [6]) | MIC (Candida tropicalis) | Compound | GI50 (MDA-MB-231) | GI50 (MDA-MB-468) | GI50 (MCF7) | GI50 [7] | GI50 [8] |
| --- | --- | --- | --- | --- | --- | --- | --- | --- | --- | --- | --- | --- | --- | --- | --- | --- | --- |
| 100 µg/mL (≈ 200 µM) | 50 µg/mL (≈ 100 µM) | 25 µg/mL (≈ 50 µM) | > 200 µg/mL | 12.5 µg/mL (≈ 25 µM) | 200 µg/mL (≈ 400 µM) | 100 µg/mL (≈ 200 µM) | 200 µg/mL (≈ 400 µM) | 200 µg/mL (≈ 400 µM) |  |  |  | Clc1ccccc1-c1nn2c(/C=N/C3CCCCC3)c(-c3ccc(Br)cc3)nc2s1 |  |  |  |  |  |
| 100 µg/mL (≈ 236 µM) | 50 µg/mL (≈ 118 µM) | 50 µg/mL (≈ 118 µM) | > 200 µg/mL | 25 µg/mL (≈ 59.1 µM) | 200 µg/mL (≈ 472 µM) | 100 µg/mL (≈ 236 µM) | 200 µg/mL (≈ 472 µM) | 200 µg/mL (≈ 472 µM) |  |  |  | Brc1ccc(-c2nc3sc(-c4ccccc4)nn3c2/C=N/C2CC2)cc1 |  |  |  |  |  |
| 100 µg/mL (≈ 218 µM) | 50 µg/mL (≈ 109 µM) | 50 µg/mL (≈ 109 µM) | 200 µg/mL (≈ 437 µM) | 25 µg/mL (≈ 54.6 µM) | 200 µg/mL (≈ 437 µM) | 100 µg/mL (≈ 218 µM) | 200 µg/mL (≈ 437 µM) | 200 µg/mL (≈ 437 µM) |  |  |  | Clc1ccc(-c2nn3c(/C=N/C4CC4)c(-c4ccc(Br)cc4)nc3s2)cc1 |  |  |  |  |  |
| 100 µg/mL (≈ 200 µM) | 50 µg/mL (≈ 100 µM) | 50 µg/mL (≈ 100 µM) | > 200 µg/mL | 50 µg/mL (≈ 100 µM) | 200 µg/mL (≈ 400 µM) | 100 µg/mL (≈ 200 µM) | 200 µg/mL (≈ 400 µM) | 200 µg/mL (≈ 400 µM) |  |  |  | Clc1ccc(-c2nn3c(/C=N/C4CCCCC4)c(-c4ccc(Br)cc4)nc3s2)cc1 |  |  |  |  |  |
| 100 µg/mL (≈ 221 µM) | 25 µg/mL (≈ 55.1 µM) | 50 µg/mL (≈ 110 µM) | > 200 µg/mL | 25 µg/mL (≈ 55.1 µM) | 200 µg/mL (≈ 441 µM) | 100 µg/mL (≈ 221 µM) | 200 µg/mL (≈ 441 µM) | 200 µg/mL (≈ 441 µM) |  |  |  | COc1ccc(-c2nn3c(/C=N/C4CC4)c(-c4ccc(Br)cc4)nc3s2)cc1 |  |  |  |  |  |
| 100 µg/mL (≈ 182 µM) | 50 µg/mL (≈ 91 µM) | 50 µg/mL (≈ 91 µM) | > 200 µg/mL | 25 µg/mL (≈ 45.5 µM) | 200 µg/mL (≈ 364 µM) | 100 µg/mL (≈ 182 µM) | 200 µg/mL (≈ 364 µM) | 200 µg/mL (≈ 364 µM) |  |  |  | Brc1ccc(-c2nc3sc(-c4ccc(I)cc4)nn3c2/C=N/C2CC2)cc1 |  |  |  |  |  |

— ChEMBL document CHEMBL3414553, “Novel imidazo[2,1-b]-1,3,4-thiadiazoles as promising antifungal agents against clinical isolate of Cryptococcus neoformans” (2015)
